Assay results taken from PMC3545090 (Biochemistry, 2012).
Entries after “also recorded” stand apart in the source; their conditions may differ.

How the values were obtained:
[1] = system: allergic rhinitis; conditions: delivered intranasally; ref [31]; cited from earlier work
[2] = system: peripheral T-cell lymphoma cells; conditions: cells with elevated Syk Y525/Y526 phosphorylation; ref [8]; cited from earlier work
[3] = system: kinases; conditions: binding affinity for kinases; ref [30]; cited from earlier work
[4] = target: T1, Syk (Homo sapiens, UniProt P43405); experiment: Western blot of Syk tyrosine phosphorylation in inhibitor-treated DG75 cells; assay type: cell-based; conditions: anti-IgM 5 μg/mL + H2O2 1 mM
[5] = system: Syk Y525/526; experiment: Western blot of Syk Y525/526 phosphorylation in primary splenic B cells; assay type: cell-based; conditions: mouse primary splenic B cells, anti-IgM F(ab′)2
Summary of the method: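 Mouse splenic B cells enriched by panning, at 5 × 10^6 cells/mL, pre-treated with tyrosine kinase inhibitor or DMSO vehicle. SAStide biosensor peptide (25 μM) added 15 min before anti-IgM F(ab′)2 (5 μg/mL); harvested 0, 5, 10, 15 min after. Immunoblot: 5% goat serum block 1 h; primary antibodies 1:1,000, 1 h at room temperature; HRP secondary, ECL detection.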

[6] = system: rheumatoid arthritis; conditions: vs placebo; ref [32]; cited from earlier work
[7] = system: non-Hodgkins lymphomas; conditions: ongoing trial, very small cohort; ref [29]; cited from earlier work
[8] = system: DG75 cells; experiment: Cell toxicity in DG75 cells; assay type: cell-based; conditions: high concentrations, in the presence of BCR activation and oxidative stress; loss of tubulin and Syk immunoblot signal
[9] = target: Syk-EGFP (Mus musculus, UniProt P48025); experiment: In vitro kinase assay, immobilized Syk-EGFP, ELISA-based fluorescence detection; assay type: biochemical; conditions: for rate of phosphorylation compared with other substrates: Syk-EGFP 6 nM, each substrate 4 μM, 5 mM MnCl2, HEPES pH 7.2 (Fig. 2b)
Summary of the method: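 Syk-EGFP immunoprecipitated from lysates of DT40 chicken B cells on anti-GFP beads. Bead-bound kinase (6 nM in the 4 μM substrate comparison) was mixed with peptide (4 μM, or a concentration range) in 500 μM ATP, 5 mM MnCl2, HEPES pH 7.2. Timed aliquots were EDTA-quenched. Neutravidin-captured peptide was probed with 4G10 anti-phosphotyrosine and HRP secondary, then read by Amplex Red (ex 532/em 590 nm). Initial velocities were fitted to a sigmoidal curve; three replicates.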

[10] = target: T1, Syk; conditions: cited from earlier work
[11] = system: acute myelogenous leukemia; conditions: ref [34]; cited from earlier work
[12] = 500 μM ATP, average of three replicate experiments
[13] = different enzyme preparation and ATP concentration from this paper, ref [13b]

Chain of Syk-EGFP (P48025 whole entry): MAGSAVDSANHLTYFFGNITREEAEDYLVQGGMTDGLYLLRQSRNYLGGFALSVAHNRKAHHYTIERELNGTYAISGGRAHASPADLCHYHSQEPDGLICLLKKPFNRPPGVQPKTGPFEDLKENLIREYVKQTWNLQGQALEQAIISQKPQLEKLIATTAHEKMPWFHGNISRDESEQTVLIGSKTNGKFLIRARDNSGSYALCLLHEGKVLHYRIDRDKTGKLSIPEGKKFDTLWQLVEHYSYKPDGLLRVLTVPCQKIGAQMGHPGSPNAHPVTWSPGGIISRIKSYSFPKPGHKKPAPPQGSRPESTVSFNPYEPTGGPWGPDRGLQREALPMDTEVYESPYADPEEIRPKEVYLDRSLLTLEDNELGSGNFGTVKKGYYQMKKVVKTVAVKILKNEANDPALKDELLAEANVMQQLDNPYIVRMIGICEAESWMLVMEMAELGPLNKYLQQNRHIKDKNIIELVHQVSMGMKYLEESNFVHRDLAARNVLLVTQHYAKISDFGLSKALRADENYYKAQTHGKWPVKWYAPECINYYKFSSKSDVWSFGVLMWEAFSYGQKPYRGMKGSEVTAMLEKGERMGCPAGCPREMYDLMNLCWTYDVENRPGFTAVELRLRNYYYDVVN

For `Oc1cccc(Nc2ncc(F)c(Nc3cccc(O)c3)n2)c1` [R112], the “relief of allergic rhinitis symptoms” value [1] is given as “effective for relieving allergic rhinitis symptoms”.

For `COc1cc(Nc2ncc(F)c(Nc3ccc4c(n3)NC(=O)C(C)(C)O4)n2)cc(OC)c1OC` [R406], the apoptosis and proliferation [2] is given as “induces apoptosis and blocks proliferation” and the kinase selectivity [3] is given as “one of the least selective kinase inhibitors evaluated”.

With `Cc1nc(Nc2ncc(C(=O)Nc3c(C)cccc3Cl)s2)cc(N2CCN(CCO)CC2)n1` [dasatinib] the “level of Syk tyrosine phosphorylation (Western blot)” value [4] was “reduction in the level of Syk tyrosine phosphorylation” and the “Y525/526 phosphorylation in the presence of inhibitor (Western blot)” value [5] was “Y525/526 remained phosphorylated”.

For `COc1cc(Nc2ncc(F)c(Nc3ccc4c(n3)N(COP(=O)(O)O)C(=O)C(C)(C)O4)n2)cc(OC)c1OC` [fostamatinib], the “benefit in rheumatoid arthritis, patients receiving methotrexate” value [6] is given as “significant benefit (over placebo)”, the “response by lymphoma subtype” value [7] is given as “slightly better response in chronic lymphocytic leukemia than the other types” and the response rates [7] is given as “response rates were low overall”.

With `Oc1cc(O)cc(/C=C/c2ccc(O)c(O)c2)c1` [piceatannol, 3,4,3′,5′-tetrahydroxy-trans-stilbene] the “level of Syk tyrosine phosphorylation (Western blot)” value [4] was “reduction in the level of Syk tyrosine phosphorylation”, the “Y525/526 phosphorylation in the presence of inhibitor (Western blot)” value [5] was “Y525/526 remained phosphorylated” and the “toxicity to DG75 cells” value [8] was “toxic to DG75 cells”.

For GGDEEDYEEPDEPGGKbGG [SAStide], the Vmax ([9]; SAStide at a range of concentrations, immunoprecipitated Syk-EGFP, 500 μM ATP, 5 mM MnCl2, HEPES pH 7.2, sigmoidal fit, three replicate experiments) was 11 ± 1 pmol/min, the “rate of phosphorylation compared with other substrates” value [9, 12] was “phosphorylated more rapidly than the previously reported Syktide sequence, but not as rapidly as the phage display-derived sequence; also recorded: phosphorylated more efficiently than the parent Syktide” and the substrate inhibition ([9]; concentrations up to 100 μM, immunoprecipitated Syk-EGFP) was “no substrate inhibition at concentrations up to 100 μM”. For the same molecule, the Km ([9]; read-out: Khalf (substrate concentration at half of Vmax in a sigmoidal curve, analogous to Km), SAStide at a range of concentrations, immunoprecipitated Syk-EGFP, 500 μM ATP, 5 mM MnCl2, HEPES pH 7.2, sigmoidal fit, average of three replicate experiments) was 86 ± 10 µM.

For GGEDDEYEEVGGKbGG [Syktide], the Km [10, 13] is listed as 3 µM and the kcat [10, 13] is listed as 1.04 s⁻¹.

For GGEDPDYEWPSAGGKbGG [Phage], the “rate of phosphorylation compared with other substrates” value [9, 12] is listed as “more efficiently phosphorylated” and the “substrate inhibition at higher concentrations” value ([10]; phage display peptide, Syk, ref [13d]) is listed as “greater than 20 μM”.

For “gemtuzumab ozogamicin: therapeutic antibody conjugated to a toxin”, the “response in relation to lower Syk expression” value [11] is listed as “lack of response”.
